KCNK9 block: KCNK9 potassium channel inhibitors, primary screen, HEK293 cells, thallium flux | Potassium channel subfamily K member 9 (Homo sapiens), Q9NPC2 | FluxOR thallium flux fluorescence; hits give low values | B-score at 10 µM | hit rate 1.2% among 310,000;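 active = ratio B-score over 3 SD below the library mean, with starting fluorescence within 5 SD of its mean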;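 also: negative B-score means less thallium flux so channel inhibition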
KCNK3 inh: human KCNK3 channel inhibitors, primary screen, CHO cells, FluxOR thallium flux, B-score | Potassium channel subfamily K member 3 (Homo sapiens), O14649 | FluxOR fluorescence; hits give low values | B-score at 10 µM | hit rate 0.84% among 340,000;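 active = B-score under library mean minus 4 SD, starting fluorescence ratio at most library mean plus 5 SD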;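 also: more negative B-score means stronger inhibition of thallium flux through KCNK3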
hERG rescue: hERG rescue from dofetilide block, primary screen, cell-based, CHO-hERG, FluxOR thallium flux, dofetilide IC70; Voltage-gated inwardly rectifying potassium channel KCNH2 (Homo sapiens), Q12809; dofetilide IC70 present; activation (rescue from dofetilide block), less the hit threshold, % at 10 µM; hit rate 0.51% among 310,000;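 active = activation above the mean of controls blocked by dofetilide plus 5 SD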;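 also: thallium influx through hERG after potassium depolarization seen as dye fluorescence rise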
Cl transport mod: KCC2 cotransporter modulators, thallium flux, primary screen, cell-based, HEK293 KCC2, FluoZin-2 fluorescence, MLSMR. hit rate 2.2% among 190,000. AID 1456, 2008. KCC2 cells, thallium flux FluoZin-2 fluorescence. Solute carrier family 12 member 5 (Homo sapiens), Q9H2X9. B-score of Tl+ flux slope (higher = more flux/activation; lower = inhibition) at 10 µM;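 active = thallium flux slope and its plate-corrected score both differing from the plate sample mean at a set confidence after two filtering rounds, in either direction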;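 also: slope of fluorescence scaled to starting intensity during 10 to 20 s after thallium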
KCNQ1 block: inhibitors of human KCNQ1 channel, primary screen, cell-based, thallium flux, high-throughput; B-score at 10 µM; hit rate 1.3% among 310,000; CHO-K1 KCNQ1, FluxOR thallium flux fluorescence; hits give high values; Potassium voltage-gated channel subfamily KQT member 1 (Homo sapiens), P51787; AID 2642, 2010;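 active = compounds whose thallium flux B-score, printed positive for inhibition, exceeds three library SD while starting fluorescence stays within three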;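 also: channel opened by potassium depolarization with thallium stimulus after 20 min compound exposure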
KCNQ1 pot: potentiators or activators of KCNQ1 channel, primary screen, cell-based, thallium flux, high-throughput; CHO-K1 KCNQ1, thallium flux FluxOR fluorescence; hits give high values; Potassium voltage-gated channel subfamily KQT member 1 (Homo sapiens), P51787; B-score at 10 µM; hit rate 0.35% among 310,000;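 active = fluorescence ratio B-score, a plate-corrected score, at least three library SD, with initial intensity B-score within 5 SD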
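Test system: CHO-K1 cells stably expressing KCNQ1 / Medium: assay buffer / Also added: depolarizing K+/Tl+ stimulus, K2SO4 and Tl2SO4 each 12.5 mM in 5x stock / Incubation: 90 min dye loading and 20 min compound exposure, both at room temperature / Signal: thallium influx via FluxOR fluorescence, kinetic imaging / Evaluation: B score of baseline-normalized fluorescence ratio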
KCNK3 confirm: retest of human KCNK3 channel inhibitors, confirmation, CHO cells, FluxOR thallium flux, triplicate; AID 651638, 2012; FluxOR fluorescence; 0% buffer, 100% carvedilol maximal block; ratio percent of control, % at 10 µM; hit rate 99% among 2,400; shares compounds with KCNK3 inh;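 active = ratio percent of control, averaged over triplicates, above buffer control mean plus 5 SD, cut at about 64% in these data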;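 also: ratio is the fluorescence rise from min to max over baseline after thallium stimulus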
KCNK3 uninduced: thallium flux inhibition in non-induced cells, primary screen, counter-screen for KCNK3 inhibitor project, cell-based, non-induced KCNK3 line, FluxOR thallium, triplicate | non-induced KCNK3 parental cells; hits give low values | thallium flux ratio (lower = more inhibition) at 10 µM | hit rate 40% among 2,400 | shares compounds with KCNK3 inh;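 active = thallium flux ratio, averaged over three wells, more than 5 SD below the buffer control mean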;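 also: host cells are CHO cells without KCNK3 induction; ratio is peak minus trough fluorescence over baseline then normalized to buffer controls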
* hit, by the source's call; i = inactive; / = not tested or not shown. The list is not random: actives were taken first. Their share in the collection is about 4.1%.

SMILES	KCNK9 block	KCNK3 inh	hERG rescue	Cl transport mod	KCNQ1 block	KCNQ1 pot	KCNK3 confirm	KCNK3 uninduced
Oc1ccc(Nc2nc(NCC3CCCO3)c3ccccc3n2)cc1 (stereo not drawn)	i	i	-17	-2	i	i	/	/
O=C(N/N=C/c1ccc[nH]1)c1cc(-c2ccc(Cl)cc2)nc2ccccc12	i	-9.1*	-15	0.48	i	i	124*	0.12*
Cc1c(C(=O)N2CCN(S(=O)(=O)c3ccccc3F)CC2)oc2c(Cl)cccc12	/	i	/	/	/	/	/	/
C[C@H](CO)N1C[C@H](C)[C@@H](CN(C)S(=O)(=O)c2ccccc2)Oc2c(NC(=O)CCC(F)(F)F)cccc2C1=O	/	-12*	/	/	/	/	110*	i
COc1ccc(N)c2c1C(=O)c1ccccc1C2=O	i	i	-12	-1.6	i	i	/	/
Cn1c(-c2ccccc2)cc(=O)n1-c1ccccc1	/	i	/	/	/	/	/	/
O=C(Nc1ccccc1N1CCCC1)c1ccccc1F	i	i	-2	/	i	i	/	/
Clc1ccccc1OCc1nc(-c2ccc(Br)o2)no1	i	-10*	-11	-2	i	i	112*	i
CCOC(=O)c1cc(C#N)c(SCC(=O)c2cc(C#N)c(SC)nc2C)[nH]c1=O	i	-10*	-12	-0.008	i	i	122*	0.13*
O=C(CSc1nnc(-c2ccccc2F)o1)N1CCNC1=O	/	i	/	/	/	/	/	/
CCOC(=O)c1c(NC(=O)COC(=O)C2CC2C)sc(C)c1C (stereo not drawn)	-8.1*	-10*	-15	-0.94	i	i	110*	i
COC(=O)[C@]1(C)N[C@H](CN(C)S(=O)(=O)c2ccc(C(F)(F)F)cc2)[C@@H]2C(=O)N(C)C(=O)[C@@H]21	/	i	/	/	/	/	/	/
COc1ccc(CCNC(=O)CSc2cn(Cc3cccc(C)c3)c3ccccc23)cc1OC	i	-9.2*	-11	-1.7	i	i	105*	i
COc1ccccc1-c1cnn2c(NC3CCCC3)cc(C)nc12	i	i	-4	/	i	i	/	/
CC(COc1ccc(/C=C/c2ccccc2)cc1)[N+](C)(C)C (stereo not drawn)	/	i	/	/	/	/	/	/
Cc1cc(C)cc(NC(=S)N(CCN2CCCCC2)Cc2ccco2)c1	i	-8.9*	-3	-0.12	i	i	90*	i
COc1ccccc1Oc1ccc(S(=O)(=O)N2CCCCC2C)cc1 (stereo not drawn)	i	-12*	-12	/	i	i	108*	0.16*
COc1ccc(S(=O)(=O)Nc2c(C)n(C)n(-c3ccccc3)c2=O)cc1C(=O)O	i	i	-2	/	i	i	/	/
S=C(NCc1ccco1)N1CCN(C(c2ccccc2)c2ccccc2)CC1	-7.8*	-12*	-4	0.22	i	i	135*	0.15*
Cn1c2ccccc2c(=O)c2ccc(C#CC3(O)CCCCC3)cc21	i	i	-18	/	i	i	/	/
CN1c2ccccc2-c2nc3ccccc3n2C1c1ccccn1 (stereo not drawn)	i	-9.7*	-6	-1.3	i	i	95*	i
COc1ccccc1C(=O)NCC(=O)NNC(=O)c1cccs1	/	i	/	/	/	/	/	/
O=C(Nc1cccc(S(=O)(=O)c2cccc(NC(=O)c3ccco3)c2)c1)c1ccco1	i	-9.4*	-14	-0.91	i	i	136*	0.14*
CC(=O)c1ccc(OCCCC(=O)NCc2nnc3ccccn23)cc1	/	i	/	/	/	/	/	/
CCOC(=O)c1c(CSCc2ccccc2)oc2ccc(O)c(CN(C)C)c12	i	-9.3*	-29	-1.8	i	i	123*	i
SMILES	KCNK9 block	KCNK3 inh	hERG rescue	Cl transport mod	KCNQ1 block	KCNQ1 pot	KCNK3 confirm	KCNK3 uninduced
O=C(c1cncc(Br)c1)N1CCN(S(=O)(=O)c2ccc3ccccc3c2)CC1	/	i	/	/	/	/	/	/
c1ccc(Oc2cccc(OCCCCSc3ncccn3)c2)cc1	i	-11*	-11	0.4	i	i	89*	0.15*
COc1ccc(OC)c(CCNC(=O)c2ccc3c(=O)[nH]c4c(C(=O)NC(C)C)sc(=S)n4c3c2)c1	i	-11*	-33	/	10*	i	129*	i
CCC(CC)n1c(C)cc(=O)n1C(CC)CC	/	i	/	/	/	/	/	/
O=C(O)c1ccc(NC(=O)c2ccccc2NC(=O)c2cccc(F)c2)cc1	i	i	-3	/	i	i	/	/
COc1ccc(-n2cc(-c3ccccc3)c3c(=O)[nH]cnc32)cc1	i	i	-6	-0.024	i	i	/	/
O=C(Nc1cc(Cl)ccc1N1CCCCC1)c1cccs1	-7.3*	-14*	-2	-1.3	i	i	128*	0.12*
CC1=CC(C#N)(C#N)C(C#N)(C#N)C(c2ccccc2)N1 (stereo not drawn)	i	/	-10	0.55	i	i	/	/
O=C(c1ccc(-c2ccccc2)cc1)C1CCCN(C(=O)c2ccncc2)C1 (stereo not drawn)	i	i	-12	-1	i	i	/	/
Cc1ccc(OCn2c(=O)sc3ccccc32)cc1	i	-11*	-9	0.018	i	i	112*	i
N#C/C(=N\Nc1cccc(C(F)(F)F)c1)C(=O)c1csc(-c2cccnc2)n1	i	-9.4*	-32	-6.1*	7*	i	101*	0.13*
C=C(c1cn(C(C)=O)c2ccccc12)c1cn(C(C)=O)c2ccccc12	/	-12*	/	/	/	/	62*	0.15*

Source: PubChem BioAssay
